For data set [1], the target named is hERG (KCNH2) (Homo sapiens, UniProt Q12809). In words: Inhibition of human ERG at 10 uM relative to control. The essentials:
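hERG channel blocking tested at 10 μM, reported as % inhibition.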

Data set [2] has as its system HT-22. In words: Cytotoxicity against mouse HT22 cells assessed as decrease in cell viability at 10 uM by MTT assay relative to control. Particulars: ht-22, 10 µM. The format is cell-based. The essentials:
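HT-22 immortalized hippocampal neuronal cells incubated with compound at 10 μM; viability read by MTT assay and expressed as % of control.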
On the technique in general: Tetrazolium assays rely on reduction of a dye to a coloured formazan, in cell work by metabolically active cells.

In data set [3] the test system is Mus musculus. In words: In vivo inhibition of glutaminyl cyclase in ICR mouse brain extract assessed as decrease in levels of human pyroglutamyl-beta-amyloid (1 to 40) containing N-terminal pyroglutamte at position 3 at 25 mg/kg, icv measured next day by sandwich ELISA relative to control. The format is functional. Particulars: central. The method, boiled down: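 Male ICR mice (25 g, n = 4) received icv injection of human Aβ3-40 (5 μL of 1 μg/μL in PBS, 5 µg) into deep cortical/hippocampal tissue via stereotaxic frame, then compound at 25 mg/kg icv. Brain extracts taken next day; Aβ N3pE-40 quantified by sandwich ELISA, expressed as % inhibition versus vehicle control.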

Each structure is given as a SMILES string.

Chain of hERG (KCNH2) (Q12809 whole entry): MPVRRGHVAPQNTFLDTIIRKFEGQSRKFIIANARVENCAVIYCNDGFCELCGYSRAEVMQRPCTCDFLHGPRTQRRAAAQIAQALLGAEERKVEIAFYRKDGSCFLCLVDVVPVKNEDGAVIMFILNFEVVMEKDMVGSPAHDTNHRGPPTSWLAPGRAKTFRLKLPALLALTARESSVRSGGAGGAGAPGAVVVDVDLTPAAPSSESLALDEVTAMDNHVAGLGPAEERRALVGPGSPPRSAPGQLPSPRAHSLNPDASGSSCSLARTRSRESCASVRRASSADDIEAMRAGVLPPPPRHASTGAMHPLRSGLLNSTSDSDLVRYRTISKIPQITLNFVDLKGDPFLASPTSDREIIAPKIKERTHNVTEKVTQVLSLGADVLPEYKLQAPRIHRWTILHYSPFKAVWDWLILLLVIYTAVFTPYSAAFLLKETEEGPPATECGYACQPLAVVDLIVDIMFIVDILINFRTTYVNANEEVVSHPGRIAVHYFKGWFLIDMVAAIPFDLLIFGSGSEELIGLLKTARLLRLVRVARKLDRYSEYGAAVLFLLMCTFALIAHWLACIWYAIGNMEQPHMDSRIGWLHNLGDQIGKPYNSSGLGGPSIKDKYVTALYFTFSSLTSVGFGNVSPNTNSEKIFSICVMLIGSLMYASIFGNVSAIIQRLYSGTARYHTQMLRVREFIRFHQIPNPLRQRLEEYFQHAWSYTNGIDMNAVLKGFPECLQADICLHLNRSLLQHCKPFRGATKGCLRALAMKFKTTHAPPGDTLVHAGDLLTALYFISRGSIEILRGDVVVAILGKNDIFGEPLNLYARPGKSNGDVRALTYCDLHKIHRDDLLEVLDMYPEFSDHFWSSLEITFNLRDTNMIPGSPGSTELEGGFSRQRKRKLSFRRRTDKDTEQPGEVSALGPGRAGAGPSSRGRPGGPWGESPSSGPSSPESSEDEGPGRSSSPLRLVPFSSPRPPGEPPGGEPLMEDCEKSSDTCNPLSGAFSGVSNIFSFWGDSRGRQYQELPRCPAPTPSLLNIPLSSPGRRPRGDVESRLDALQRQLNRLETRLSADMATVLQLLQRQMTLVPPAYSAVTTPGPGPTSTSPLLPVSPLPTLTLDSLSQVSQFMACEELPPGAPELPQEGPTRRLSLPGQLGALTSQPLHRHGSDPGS

The term inhibition denotes the share of the control response that was lost under treatment. A low value points to a weak effect. What is called inhibition in vivo is the percentage by which the read-out fell short of the control. `COc1ccc(NC(=S)NCCCn2cncc2C)cc1OCCN` registered an inhibition at 10 µM in data set [1] of 15.3%. For the same molecule, in data set [2], the Activity amounted to 100%. Moreover, in data set [3], the inhibition in vivo at 25 mg/kg worked out at 35.3%.
For the molecule `Cc1cncn1CCCNC(=S)Nc1ccc(/C=C/C(=O)N2CCN(CCN)CC2)cc1`, testing at 10 µM in data set [1] gave an inhibition of 7.2%. Moreover, in data set [2], the Activity is listed as 100%. Also, in data set [3], the inhibition in vivo at 25 mg/kg was found to be 22.9%.
In the same order, the values of `COc1ccc(NC(=S)NCCCn2cncc2C)cc1OCCCCN` are 2.8%, 100% and 36.6%.
`COc1ccc(NC(=S)NCCCn2cncc2C)cc1OCCCC1CCNCC1` returned an inhibition at 10 µM in data set [1] of 25.6%. In addition, the Activity in data set [2] amounted to 100%. Also, in data set [3], the inhibition in vivo at 25 mg/kg turned out to be 5.5%.
With `COc1ccc(NC(=S)NCCCn2cncc2C)cc1OCCCN`, at 10 µM the inhibition in data set [1] was 8.8%. Also, the Activity in data set [2] was determined as 100%. Besides, the inhibition in vivo at 25 mg/kg in data set [3] came out at 12.8%.
As to `COc1ccc(NC(=S)NCCCn2cncc2C)cc1OCCCCC1CCNCC1`, in data set [1], the inhibition at 10 µM came out at 35.1%. In addition, in data set [2], the Activity came to 100%. For the same molecule, in data set [3], the inhibition in vivo at 25 mg/kg stood at 14.4%.
Molecule `COc1ccc(NC(=S)NCCCn2cncc2C)cc1OCCC1CCNCC1` showed an inhibition at 10 µM in data set [1] of 14.9%. In addition, the Activity in data set [2] was 100%. In addition, in data set [3], the inhibition in vivo at 25 mg/kg came to 1.8%.
Regarding `Cc1cncn1CCCNC(=S)Nc1ccc(OCC(=O)NC2CCN(CCN)CC2)cc1`, at 10 µM the inhibition in data set [1] was 19.9%. In data set [2], the Activity is listed as 100%.

The values are drawn from ChEMBL document CHEMBL4118145, “Structure-activity relationship investigation of Phe-Arg mimetic region of human glutaminyl cyclase inhibitors” (Bioorg Med Chem, 2018).
